# Measurements from ChEMBL document CHEMBL1949515, “Regioselective synthesis and antimicrobial activities of some novel aryloxyacetic acid derivatives” (2012).
# Calls of active or inactive are those of the source. The calls are words filed in the database; no cut-off is given here.
# Key:
# Micrococcus luteus [1] = assay: Antibacterial activity against Sarcina lutea after 24 hrs by agar well diffusion method; format: functional
# How it was run: (§1)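 Agar well diffusion on nutrient agar seeded with bacterial suspension at 1 × 10⁸ CFU/mL. Wells received compound solution from a stock of 100 mg per mL DMSO. Plates incubated 24 h at 37 °C. Read-out is inhibition zone diameter (mm), done in triplicate and averaged.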
# Bacillus subtilis [2] = assay: Antibacterial activity against Bacillus subtilis ATCC 6633 after 24 hrs by agar well diffusion method; format: functional; how it was run: as §1
# Bacillus subtilis [3] = assay: Antibacterial activity against Bacillus subtilis ATCC 6633 after 24 hrs by two fold serial dilution method; format: functional; conditions: ATCC 6633, 24 h
# How it was run: (§2)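 MIC determined by two-fold serial dilution in the appropriate nutrient broth, only for compounds that gave sizeable inhibition zones in the well diffusion screen. Final concentrations stepped down by halves from 66 (66, 33, 16.5 …).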
# Candida albicans [4] = assay: Antifungal activity against Candida albicans NRRL Y-477 by two fold serial dilution method; format: functional; how it was run: as §2
# Candida albicans [5] = assay: Antifungal activity against Candida albicans NRRL Y-477 after 48 hrs by agar well diffusion method; format: functional
# How it was run: (§3)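 Fungal agar well diffusion on Sabouraud dextrose agar seeded at 1 × 10⁶ CFU/mL. Wells received compound solution from a 100 mg per mL DMSO stock. Incubation 48 h at 28 °C. Inhibition zone diameter (mm) measured in triplicate and averaged.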
# Pseudomonas aeruginosa [6] = assay: Antibacterial activity against Pseudomonas aeruginosa ATCC 27953 after 24 hrs by agar well diffusion method; format: functional; how it was run: as §1
# Priestia megaterium [7] = assay: Antibacterial activity against Bacillus megaterium after 24 hrs by agar well diffusion method; format: functional; how it was run: as §1
# Klebsiella pneumoniae [8] = assay: Antibacterial activity against Klebsiella pneumoniae ATCC 13883 after 24 hrs by agar well diffusion method; format: functional; how it was run: as §1
# Mycolicibacterium phlei [9] = assay: Antibacterial activity against Mycobacterium phlei after 24 hrs by agar well diffusion method; format: functional; how it was run: as §1
# Saccharomyces cerevisiae [10] = assay: Antifungal activity against Saccharomyces cerevisiae after 48 hrs by agar well diffusion method; format: functional; how it was run: as §3
# Staphylococcus aureus [11] = assay: Antibacterial activity against Staphylococcus aureus ATCC 29213 after 24 hrs by agar well diffusion method; format: functional; how it was run: as §1
# Klebsiella pneumoniae [12] = assay: Antibacterial activity against Klebsiella pneumoniae ATCC 13883 after 24 hrs by two fold serial dilution method; format: functional; conditions: ATCC 13883, 24 h; how it was run: as §2
# Priestia megaterium [13] = assay: Antibacterial activity against Bacillus megaterium after 24 hrs by two fold serial dilution method; format: functional; how it was run: as §2
# Saccharomyces cerevisiae [14] = assay: Antifungal activity against Saccharomyces cerevisiae by two fold serial dilution method; format: functional; how it was run: as §2
# Escherichia coli [15] = assay: Antibacterial activity against Escherichia coli ATCC 25922 after 24 hrs by agar well diffusion method; format: functional; how it was run: as §1
# Staphylococcus aureus [16] = assay: microbe, parasite or virus in culture; conditions: ATCC 29213, 24 h, read-out: DIZ
# Staphylococcus aureus [17] = assay: Antibacterial activity against Staphylococcus aureus ATCC 29213 after 24 hrs by two fold serial dilution method; format: functional; conditions: ATCC 29213, 24 h; how it was run: as §2
# Micrococcus luteus [18] = assay: Antibacterial activity against Sarcina lutea at 50 ug/ml after 24 hrs by agar well diffusion method; format: functional; conditions: read-out: DIZ
# Klebsiella pneumoniae [19] = assay: microbe, parasite or virus in culture; conditions: ATCC 13883, 24 h, read-out: DIZ
# Pseudomonas aeruginosa [20] = assay: microbe, parasite or virus in culture; conditions: ATCC 27953, 24 h, read-out: DIZ
# Mycolicibacterium phlei [21] = assay: Antibacterial activity against Mycobacterium phlei at 50 ug/ml after 24 hrs by agar well diffusion method; format: functional; conditions: read-out: DIZ
# How it was run: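 Agar well diffusion. Plates were seeded with bacterial suspension at 1 × 10⁸ CFU/mL spread on nutrient agar. Wells received compound solution made as a 100 mg/mL DMSO stock. Plates were incubated 24 h at 37 °C. Read-out was inhibition zone diameter (mm), run in triplicate and averaged. Ciprofloxacin was the reference.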
# Escherichia coli [22] = assay: Antibacterial activity against Escherichia coli ATCC 25922 after 24 hrs by two fold serial dilution method; format: functional; conditions: ATCC 25922, 24 h; how it was run: as §2
# Pseudomonas aeruginosa [23] = assay: Antibacterial activity against Pseudomonas aeruginosa ATCC 27953 after 24 hrs by two fold serial dilution method; format: functional; conditions: ATCC 27953, 24 h; how it was run: as §2
# Priestia megaterium [24] = assay: Antibacterial activity against Bacillus megaterium at 50 ug/ml after 24 hrs by agar well diffusion method; format: functional; conditions: read-out: DIZ
# Bacillus subtilis [25] = assay: microbe, parasite or virus in culture; conditions: ATCC 6633, 24 h, read-out: DIZ
# Mycolicibacterium phlei [26] = assay: Antibacterial activity against Mycobacterium phlei after 24 hrs by two fold serial dilution method; format: functional; how it was run: as §2
# Micrococcus luteus [27] = assay: Antibacterial activity against Sarcina lutea after 24 hrs by two fold serial dilution method; format: functional; how it was run: as §2
SMILES,MIC (Bacillus subtilis [3]) [µg/mL],MIC (Candida albicans [4]) [µg/mL],MIC (Klebsiella pneumoniae [12]) [µg/mL],MIC (Priestia megaterium [13]) [µg/mL],MIC (Saccharomyces cerevisiae [14]) [µg/mL],diameter of the inhibition zone (DIZ) (Micrococcus luteus [1]),diameter of the inhibition zone (DIZ) (Bacillus subtilis [2]),diameter of the inhibition zone (DIZ) (Candida albicans [5]) [mm],diameter of the inhibition zone (DIZ) (Pseudomonas aeruginosa [6]),diameter of the inhibition zone (DIZ) (Priestia megaterium [7]),diameter of the inhibition zone (DIZ) (Klebsiella pneumoniae [8]) [mm],diameter of the inhibition zone (DIZ) (Mycolicibacterium phlei [9]),diameter of the inhibition zone (DIZ) (Saccharomyces cerevisiae [10]) [mm],diameter of the inhibition zone (DIZ) (Staphylococcus aureus [11]),diameter of the inhibition zone (DIZ) (Escherichia coli [15]),MIC (Escherichia coli [22]) [µg/mL],further results
CC(=N/NC(=O)COc1ccc(Cl)cc1Cl)/C(Cl)=N\Nc1ccc(Cl)cc1,66,66,33,16.5,16.5,inactive,18 mm,18,inactive,20 mm,21,15 mm,24,inactive,inactive,,
O=C(COc1ccc2ccccc2c1)NN/C=C(\NNC(=O)COc1ccc2ccccc2c1)c1cc2ccccc2oc1=O,66,66,33,16.5,16.5,inactive,18 mm,20,inactive,20 mm,21,inactive,21,inactive,inactive,,
CC(=N/NC(=O)COc1ccc(Cl)cc1Cl)/C(Cl)=N\Nc1ccc(Br)cc1,66,33,33,16.5,8.25,inactive,18 mm,21,inactive,22 mm,20,inactive,27,inactive,inactive,,
O=C(O)c1cn(C2CC2)c2cc(N3CCNCC3)c(F)cc2c1=O [CIPROFLOXACIN],8.25,,16.5,8.25,,,,,,,,,,,,16.5,zone of inhibition at 50 µg/mL (Staphylococcus aureus [16]): 20 mm; MIC (Staphylococcus aureus [17]): 8.25 µg/mL; zone of inhibition at 50 µg/mL (Micrococcus luteus [18]): 20 mm; zone of inhibition at 50 µg/mL (Klebsiella pneumoniae [19]): 25 mm; zone of inhibition at 50 µg/mL (Pseudomonas aeruginosa [20]): 24 mm; zone of inhibition at 50 µg/mL (Mycolicibacterium phlei [21]): 22 mm; MIC (Pseudomonas aeruginosa [23]): 16.5 µg/mL; zone of inhibition at 50 µg/mL (Priestia megaterium [24]): 24 mm; zone of inhibition at 50 µg/mL (Bacillus subtilis [25]): 22 mm; MIC (Mycolicibacterium phlei [26]): 16.5 µg/mL; MIC (Micrococcus luteus [27]): 16.5 µg/mL

# Further lines, with some results ahead:
MIC (Bacillus subtilis [3]) [µg/mL],MIC (Candida albicans [4]) [µg/mL],MIC (Klebsiella pneumoniae [12]) [µg/mL],MIC (Priestia megaterium [13]) [µg/mL],MIC (Saccharomyces cerevisiae [14]) [µg/mL],SMILES,diameter of the inhibition zone (DIZ) (Micrococcus luteus [1]),diameter of the inhibition zone (DIZ) (Bacillus subtilis [2]),diameter of the inhibition zone (DIZ) (Candida albicans [5]) [mm],diameter of the inhibition zone (DIZ) (Pseudomonas aeruginosa [6]),diameter of the inhibition zone (DIZ) (Priestia megaterium [7]),diameter of the inhibition zone (DIZ) (Klebsiella pneumoniae [8]) [mm],diameter of the inhibition zone (DIZ) (Mycolicibacterium phlei [9]),diameter of the inhibition zone (DIZ) (Saccharomyces cerevisiae [10]) [mm],diameter of the inhibition zone (DIZ) (Staphylococcus aureus [11]),diameter of the inhibition zone (DIZ) (Escherichia coli [15]),MIC (Escherichia coli [22]) [µg/mL],further results
66,33,33,16.5,16.5,CC(=N/NC(=O)COc1ccc2ccccc2c1)/C(Cl)=N\Nc1ccc(Br)cc1,inactive,18 mm,21,inactive,21 mm,21,inactive,24,inactive,inactive,,
,33,16.5,,16.5,CC(=N/NC(=O)COc1ccc2ccccc2c1)/C(Cl)=N\Nc1ccc(Cl)cc1,inactive,inactive,20,inactive,inactive,24,16 mm,26,inactive,21 mm,16.5,
